Results: ChEMBL document CHEMBL1938297, “Synthesis, radiofluorination and pharmacological evaluation of a fluoromethyl spirocyclic PET tracer for central σ1 receptors and comparison with fluoroalkyl homologs” (Bioorg Med Chem, 2012)

Experiments:
[1] = Biodistribution in CD1 mouse urine at 300 kBq, iv after 30 mins by gamma counting; type: ADME, organism-based; details: in vivo, 0.5 h
Summary of the method: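 Female CD-1 mice received 300 kBq of the radiotracer i.v.; 3–6 animals per time point were anaesthetised at 5, 30, 60 or 120 min p.i. Blood and urine were collected, animals were killed by cervical dislocation, and organs were dissected and weighed. Activity was counted in a calibrated gamma counter and expressed as % injected dose per g wet tissue, mean with SD.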

Femur [2] = assay: Biodistribution in CD1 mouse flushed femur at 300 kBq, iv after 30 mins by gamma counting; type: ADME, organism-based; details: in vivo, 0.5 h
Summary of the method: (§1)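 Female CD-1 mice received [18F]1 (300 kBq) i.v.; 3–6 animals per time point anesthetized at 5, 30, 60 or 120 min p.i., blood and urine collected, animals euthanized by cervical dislocation, organs dissected and weighed. Radioactivity counted in a calibrated gamma counter; % ID/g = tissue counts / initial dose counts / tissue weight; means with SD.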

Liver [3] = assay: Biodistribution in CD1 mouse liver at 300 kBq, iv after 5 mins by gamma counting; type: ADME, organism-based; details: in vivo
Summary of the method: (§2)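 Female CD-1 mice received the 18F tracer iv at 300 kBq in 0.9% NaCl containing 5% ethanol; 3–6 animals per time point (5, 30, 60, 120 min p.i.). Animals anaesthetized, blood and urine collected, killed by cervical luxation, organs dissected and weighed, counted in calibrated gamma counter. %ID/g = tissue counts / initial dose counts / tissue weight; mean with SD.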

[4] = Biodistribution in CD1 mouse intestinal content at 300 kBq, iv after 5 mins by gamma counting; type: ADME, organism-based, Intestine; details: in vivo; summary of the method: as §2
Mus musculus [5] = assay: Biodistribution in CD1 mouse adrenals at 300 kBq, iv after 60 mins by gamma counting; type: ADME, organism-based, Adrenal gland; details: in vivo, 1 h; summary of the method: as §1
Mus musculus [6] = assay: Biodistribution in CD1 mouse adrenals at 300 kBq, iv after 30 mins by gamma counting; type: ADME, organism-based, Adrenal gland; details: in vivo, 0.5 h; summary of the method: as §1
Heart [7] = assay: Biodistribution in CD1 mouse heart at 300 kBq, iv after 120 mins by gamma counting; type: ADME, organism-based; details: in vivo, 2 h; summary of the method: as §2
Femur [8] = assay: Biodistribution in CD1 mouse flushed femur at 300 kBq, iv after 120 mins by gamma counting; type: ADME, organism-based; details: in vivo, 2 h; summary of the method: as §1
Mus musculus [9] = assay: Biodistribution in CD1 mouse thalmic nuclei in brain saggital section at 24 MBq, iv at 45 mins by autoradiography; type: ADME, organism-based; details: in vivo, 0.75 h
Summary of the method: (§3)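 Ex vivo autoradiography: female CD-1 mouse given 18F tracer iv (24 MBq), killed 45 min p.i.; brain hemispheres frozen in isopentane (−35 °C), 12 µm sagittal cryostat sections thaw-mounted, air-dried and exposed to 18F-sensitive phosphor screens. Regional uptake compared with anterior olfactory bulb as nontarget region (target-to-nontarget ratio).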

Brain [10] = assay: Biodistribution in CD1 mouse brain at 300 kBq, iv after 120 mins by gamma counting; type: ADME, organism-based; details: in vivo, 2 h; summary of the method: as §1
Lung [11] = assay: Biodistribution in CD1 mouse lung at 300 kBq, iv after 60 mins by gamma counting; type: ADME, organism-based; details: in vivo, 1 h; summary of the method: as §2
Femur [12] = assay: Biodistribution in CD1 mouse femur at 300 kBq, iv after 30 mins by gamma counting; type: ADME, organism-based; details: in vivo, 0.5 h; summary of the method: as §1
Heart [13] = assay: Biodistribution in CD1 mouse heart at 300 kBq, iv after 60 mins by gamma counting; type: ADME, organism-based; details: in vivo, 1 h; summary of the method: as §2
[14] = Ratio of biodistribution in anterior olfactory bulb to facial nucleus in brain saggital section of CD1 mouse at 24 MBq, iv after 45 mins; type: ADME, organism-based; details: in vivo, 0.75 h
Summary of the method: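 Female CD-1 mouse given 24 MBq radiotracer i.v. and killed at 45 min. The brain hemispheres were frozen in isopentane (−35 °C), cut into 12 µm sagittal cryosections and exposed to 18F-sensitive phosphor screens. Regional uptake was expressed as a target-to-nontarget ratio, with the anterior olfactory bulb as the nontarget reference.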

Mus musculus [15] = assay: Biodistribution in CD1 mouse gonads at 300 kBq, iv after 30 mins by gamma counting; type: ADME, organism-based, Gonad; details: in vivo, 0.5 h; summary of the method: as §1
Mus musculus [16] = assay: Biodistribution in CD1 mouse dorsomedial hyphalmus in brain saggital section at 24 MBq, iv at 45 mins by autoradiography; type: ADME, organism-based; details: in vivo, 0.75 h
Summary of the method: (§4)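 Female CD-1 mouse given [18F]1 (24 MBq) i.v. and sacrificed at 45 min. Brain hemispheres frozen in isopentane (−35 °C), cut into 12 µm sagittal cryosections, thaw-mounted, air-dried and exposed to 18F-sensitive storage phosphor screens. Anterior olfactory bulb served as nontarget region for target-to-nontarget ratios.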

Cerebellum = assay: Biodistribution in CD1 mouse cerebellum at 300 kBq, iv after 60 mins by gamma counting; type: ADME, organism-based; details: in vivo, 1 h; summary of the method: as §1
Mus musculus [17] = assay: Biodistribution in CD1 mouse dorsolateral periaqueductal gray in brain saggital section at 24 MBq, iv at 45 mins by autoradiography; type: ADME, organism-based; details: in vivo, 0.75 h; summary of the method: as §4
[18] = Chemical stability of the compound in phosphate-saline solution at pH 7.2 assessed as compound remaining after 2 hrs by radio-HPLC/TLC analysis; type: physicochemical; details: read-out: Stability
Summary of the method: (§5)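 Radiotracer incubated 120 min at 40 °C in 0.9% NaCl (pH 7.2), phosphate-saline (0.1 M sodium phosphate, 0.15 M NaCl, pH 7.2) or 0.01 M TRIS–HCl (pH 7.4 at 21 °C). Aliquots were taken at set times and analysed by radio-TLC on silica and by gradient radio-HPLC on RP-18 (MeCN/20 mM ammonium acetate, 254 nm), giving % unchanged tracer; n = 2.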

[19] = Metabolic stability in CD1 mouse brain homogenates assessed as compound remaining at 191 MBq, iv after 30 mins by radio-HPLC/TLC analysis; type: ADME, organism-based; details: brain homogenate, read-out: Stability
Summary of the method: (§6)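 Female CD-1 mice were injected with the radiotracer via the tail vein and killed at 30 or 60 min p.i. Whole brains (n = 2 per time) were homogenised in 50 mM TRIS–HCl pH 7.4 at 4 °C and extracted twice with ice-cold acetonitrile. Concentrated extracts were analysed by radio-HPLC and radio-TLC to give % parent versus radiometabolites.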

Striatum = assay: Biodistribution in CD1 mouse striatum in brain saggital section at 24 MBq, iv at 45 mins by autoradiography; type: ADME, organism-based; details: in vivo, 0.75 h; summary of the method: as §3
Lung [20] = assay: Biodistribution in CD1 mouse lung at 300 kBq, iv after 5 mins by gamma counting; type: ADME, organism-based; details: in vivo; summary of the method: as §2
Spleen = assay: Biodistribution in CD1 mouse spleen at 300 kBq, iv after 120 mins by gamma counting; type: ADME, organism-based; details: in vivo, 2 h; summary of the method: as §2
Mus musculus [21] = assay: Biodistribution in CD1 mouse large intestine at 300 kBq, iv after 120 mins by gamma counting; type: ADME, organism-based; details: in vivo, 2 h; summary of the method: as §2
Mus musculus [22] = assay: Biodistribution in CD1 mouse gonads at 300 kBq, iv after 60 mins by gamma counting; type: ADME, organism-based, Gonad; details: in vivo, 1 h; summary of the method: as §1
[23] = Chemical stability of the compound in 0.01 M Tris-HCl at pH 7.4 assessed as compound remaining after 2 hrs by radio-HPLC/TLC analysis; type: physicochemical; details: read-out: Stability; summary of the method: as §5
Pancreas = assay: Biodistribution in CD1 mouse pancreas at 300 kBq, iv after 120 mins by gamma counting; type: ADME, organism-based; details: in vivo, 2 h; summary of the method: as §2
Brain [24] = assay: Drug metabolism in CD1 mouse brain homogenates assessed as radiometabolites at 191 MBq, iv after 30 mins by radio-HPLC/TLC analysis; type: ADME, organism-based; details: in vivo, 0.5 h; summary of the method: as §6
Liver [25] = assay: Biodistribution in CD1 mouse liver at 300 kBq, iv after 120 mins by gamma counting; type: ADME, organism-based; details: in vivo, 2 h; summary of the method: as §2
Heart [26] = assay: Biodistribution in CD1 mouse heart at 300 kBq, iv after 30 mins by gamma counting; type: ADME, organism-based; details: in vivo, 0.5 h; summary of the method: as §2
Femur [27] = assay: Biodistribution in CD1 mouse femur at 300 kBq, iv after 5 mins by gamma counting; type: ADME, organism-based; details: in vivo; summary of the method: as §1

## [18F]CC1OC2(CCN(Cc3ccccc3)CC2)c2ccccc21 (stereo unspecified)
[1]
  Drug uptake: 46.35 % ID/g
Femur [2]
  Drug uptake: 1.42 % ID/g
Liver [3]
  Drug uptake: 5.31 % ID/g
[4]
  Drug uptake: 0.39 % ID/g
Mus musculus [5]
  Drug uptake: 7.48 % ID/g
Mus musculus [6]
  Drug uptake: 13.39 % ID/g
Heart [7]
  Drug uptake: 3.05 % ID/g
Femur [8]
  Drug uptake: 1.29 % ID/g
Mus musculus [9]
  Drug uptake: Active
Brain [10]
  Drug uptake: 2.7 % ID/g
Lung [11]
  Drug uptake: 8.32 % ID/g
Femur [12]
  Drug uptake: 4.34 % ID/g
Heart [13]
  Drug uptake: 2.96 % ID/g
[14]
  Ratio: 1.34
Mus musculus [15]
  Drug uptake: 4.75 % ID/g
Mus musculus [16]
  Drug uptake: Active
Cerebellum
  Drug uptake: 4.27 % ID/g
Mus musculus [17]
  Drug uptake: Active
[18]
  remaining at 2 h: 96.5%
[19]
  remaining at 0.5 h: 90%
Striatum
  Drug uptake: Active
Lung [20]
  Drug uptake: 18.01 % ID/g
Spleen
  Drug uptake: 4.84 % ID/g
Mus musculus [21]
  Drug uptake: 1.46 % ID/g
Mus musculus [22]
  Drug uptake: 3.28 % ID/g
[23]
  remaining at 2 h: 100%
Pancreas
  Drug uptake: 11.99 % ID/g
Brain [24]
  Drug metabolism: Active
Liver [25]
  Drug uptake: 3.95 % ID/g
Heart [26]
  Drug uptake: 4.57 % ID/g
Femur [27]
  Drug uptake: 2.32 % ID/g
